The source made the active and inactive calls. No cut-off for these calls is given here.
Key:
Rattus norvegicus = assay: Inhibition of 5-CT-induced hypothermia in rat at 10 mg/kg, ip; assay type: functional, organism-based; set-up: dose 10 mg/kg
Procedure, shortened: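 Conscious rats given test compound intraperitoneally at 10 mg/kg; antagonism of hypothermia induced by the 5-HT7 agonist 5-CT assessed.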

[1] = Drug level in rat brain at 10 mg/kg, ip after 1 hr; assay type: ADME, organism-based; set-up: dose 10 mg/kg, route intraperitoneal; conditions: read-out: Drug uptake
Procedure, shortened: (§1)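 Rats dosed 10 mg/kg intraperitoneally; brain and plasma compound concentrations measured 1 h after dosing.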

[2] = biological target: 5-hydroxytryptamine receptor 7 (Rattus norvegicus, UniProt P32305); assay: Displacement of [3H]5-CT from rat recombinant 5HT7 receptor expressed in HEK293 cells after 60 mins; assay type: cell-based
Sequence of 5-hydroxytryptamine receptor 7 (Rattus norvegicus, UniProt P32305) (P32305 whole entry): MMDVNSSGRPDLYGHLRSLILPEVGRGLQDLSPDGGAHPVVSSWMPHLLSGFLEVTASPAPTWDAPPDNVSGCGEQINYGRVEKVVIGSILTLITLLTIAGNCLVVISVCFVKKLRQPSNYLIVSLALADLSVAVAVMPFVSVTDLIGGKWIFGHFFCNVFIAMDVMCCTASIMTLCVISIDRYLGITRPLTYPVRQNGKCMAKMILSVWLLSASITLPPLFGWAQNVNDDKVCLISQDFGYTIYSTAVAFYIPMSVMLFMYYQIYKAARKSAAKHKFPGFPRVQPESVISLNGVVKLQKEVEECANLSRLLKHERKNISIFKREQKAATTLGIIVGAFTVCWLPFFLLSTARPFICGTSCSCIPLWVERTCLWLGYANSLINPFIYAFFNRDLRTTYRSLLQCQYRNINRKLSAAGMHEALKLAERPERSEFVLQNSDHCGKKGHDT
Procedure, shortened: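 Membranes from HEK-293 cells stably expressing rat 5-HT7 incubated 60 min at room temperature with 1 nM [3H]5-CT and increasing test compound; rapid filtration, radioactivity counted. IC50 from nonlinear sigmoidal fits, Ki by Cheng-Prusoff. Means of three experiments in triplicate, SEM; final DMSO ≤0.4%.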

[3] = biological target: 5-hydroxytryptamine receptor 7 (Rattus norvegicus) (UniProt P32305); assay: Antagonist activity at rat recombinant 5HT7 receptor expressed in HEK293 cells assessed as decrease of 5-CT-induced increase of cAMP level after 20 mins by competitive immunoassay
Sequence of 5-hydroxytryptamine receptor 7 (Rattus norvegicus) (P32305 whole entry): as above

[4] = Drug level in rat plasma at 10 mg/kg, ip after 1 hr; assay type: ADME, organism-based; set-up: dose 10 mg/kg, route intraperitoneal; conditions: read-out: Drug uptake; procedure, shortened: as §1
[5] = Binding affinity to adrenergic alpha1 receptor
[6] = biological target: 5-hydroxytryptamine receptor 7 (Homo sapiens, UniProt P34969); assay: Binding affinity to 5HT7 receptor
Sequence of 5-hydroxytryptamine receptor 7 (Homo sapiens, UniProt P34969) (P34969 whole entry): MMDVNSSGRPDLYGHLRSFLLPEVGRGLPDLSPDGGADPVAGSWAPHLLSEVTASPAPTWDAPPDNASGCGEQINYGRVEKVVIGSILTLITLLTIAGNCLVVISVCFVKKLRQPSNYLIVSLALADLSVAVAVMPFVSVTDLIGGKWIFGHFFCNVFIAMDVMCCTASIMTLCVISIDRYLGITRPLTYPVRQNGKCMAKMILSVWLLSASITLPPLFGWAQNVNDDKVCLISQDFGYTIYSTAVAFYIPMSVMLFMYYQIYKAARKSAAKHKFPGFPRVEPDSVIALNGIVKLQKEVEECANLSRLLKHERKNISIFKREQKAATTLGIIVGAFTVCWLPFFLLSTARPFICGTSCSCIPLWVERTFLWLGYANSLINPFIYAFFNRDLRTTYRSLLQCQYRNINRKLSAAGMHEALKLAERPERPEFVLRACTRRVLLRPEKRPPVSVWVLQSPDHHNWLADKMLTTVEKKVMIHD

Compound | Ki [2] [nM] | further results
CC(C)(C)c1ccc(-c2cn(Cc3ccccc3)c3c2CNCC3)cc1 | 10000 | 
O=[N+]([O-])c1ccc(-c2cn(Cc3ccccc3)c3c2CNCC3)cc1 | 450 | 
Clc1ccc(-c2cn(Cc3ccccc3)c3c2CNCC3)cc1Cl | 4470 | 
Fc1cccc(-c2cn(Cc3ccccc3)c3c2CNCC3)c1 | 2730 | 
Clc1ccccc1Cn1cc(-c2ccccc2)c2c1CCNC2 | 2290 | 
Clc1ccc(-c2nn(Cc3ccccc3)c3c2CNCC3)cc1 |  | Ki [6]: 14 nM
Clc1ccc(-c2cn(Cc3ccccc3)c3c2CNCC3)c(Cl)c1 | 2070 | 
Clc1ccc(-c2cn(Cc3cccc(Cl)c3)c3c2CNCC3)cc1 | 533 | 
Oc1ccc(-c2cn(Cc3ccccc3)c3c2CNCC3)cc1 | 10000 | 
FC(F)(F)Oc1ccc(-c2cn(Cc3ccccc3)c3c2CNCC3)cc1 | 10000 | 
Clc1ccc(Cn2cc(-c3ccccc3)c3c2CCNC3)cc1 | 753 | 
Clc1cccc(Cn2cc(-c3ccccc3)c3c2CCNC3)c1 | 6600 | 
Clc1cccc(-c2cn(Cc3ccccc3)c3c2CNCC3)c1 | 10000 | 

More lines, main results first:

Ki [2] [nM] | Compound | further results
35 | Cc1ccc(-c2cn(Cc3ccccc3)c3c2CNCC3)cc1 | Activity (Rattus norvegicus): Active; concentration at 1 h [1]: 27 µM; pKb [3]: 7.6; concentration at 1 h [4]: 3 µM; Activity [5]: 5 nM
290 | COc1ccc(-c2cn(Cc3ccccc3)c3c2CNCC3)cc1 | 
220 | c1ccc(Cn2cc(-c3ccccc3)c3c2CCNC3)cc1 | pKb [3]: 6.7
250 | CCN1CCc2c(c(-c3ccc(Cl)cc3)cn2Cc2ccccc2)C1 | 
167 | FC(F)(F)c1ccc(-c2cn(Cc3ccccc3)c3c2CNCC3)cc1 | 
45 | Fc1ccc(-c2cn(Cc3ccccc3)c3c2CNCC3)cc1 | 
36 | CN1CCc2c(c(-c3ccc(Cl)cc3)cn2Cc2ccccc2)C1 | 
370 | CC(C)N1CCc2c(c(-c3ccc(Cl)cc3)cn2Cc2ccccc2)C1 | 
107 | Clc1ccc(-c2cn(Cc3ccccc3)c3c2CNCC3)cc1 | pKb [3]: 7.2

Reference: ChEMBL document CHEMBL1641380, “Novel tetrahydropyrido[3,2-c]pyrroles as 5-HT(7) antagonists” (Bioorg Med Chem Lett, 2011)
